Bioassay records deposited in PubChem BioAssay by several laboratories.
RORA act – activates the human nuclear receptor RORA. activation, % at 10 µM. actives 1.5% (n = 65,000). P35398. CHO-K1 Gal4-RORA LBD luciferase reporter, luminescence; percent increase over mock-subtracted basal signal. AID 560;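 active = activation above the mean of all tested compounds plus 3 SD, cut at about 49% in these data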;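 also: 0% = DMSO-treated RORA cells and 100% = added signal equal to DMSO minus mock-transfected cells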
Target sequence (P35398 whole entry, looked up, the tested form may be a part): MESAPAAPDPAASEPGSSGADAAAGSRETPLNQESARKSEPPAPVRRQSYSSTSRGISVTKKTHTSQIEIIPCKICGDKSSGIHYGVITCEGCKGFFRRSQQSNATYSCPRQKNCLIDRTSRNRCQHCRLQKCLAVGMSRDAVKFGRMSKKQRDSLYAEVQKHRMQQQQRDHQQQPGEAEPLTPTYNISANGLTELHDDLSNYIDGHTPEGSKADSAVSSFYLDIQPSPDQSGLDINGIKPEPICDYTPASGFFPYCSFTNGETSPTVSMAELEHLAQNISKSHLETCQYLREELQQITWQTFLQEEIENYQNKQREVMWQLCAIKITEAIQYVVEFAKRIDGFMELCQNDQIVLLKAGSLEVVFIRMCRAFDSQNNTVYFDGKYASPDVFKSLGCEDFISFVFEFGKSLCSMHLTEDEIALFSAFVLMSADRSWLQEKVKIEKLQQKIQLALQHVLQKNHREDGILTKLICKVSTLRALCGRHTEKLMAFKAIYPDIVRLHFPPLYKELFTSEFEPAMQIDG
MT1-MMP txn act – activates MT1-MMP transcription; HT1080 MT1-MMP promoter luciferase reporter, luminescence, overnight; hits give high values; activation factor at 10 µM; actives 0.16% (n = 86,000); AID 750;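 active = activation factor of at least 2 for MT1-MMP transcription at 10 µM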
Jurkat viability – cytotoxicity toward Jurkat cells; Jurkat E6.1 viability, ATP luminescence, 48 h; AID 463; inhibition, % at 4 µM; actives 1.2% (n = 56,000);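 active = inhibition above the mean inhibition of all tested compounds plus 3 SD, cut at about 28% in these data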
HEK293 NFkB inh – lowers PMA/ionomycin-induced NF-kB signal in HEK293 cells | HEK-293 NF-kB luciferase reporter, luminescence | inhibition, % at 3 µM | actives 0.21% (n = 62,000);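 active = inhibition above the mean of all tested compounds plus 3 SD, cut at about 40% in these data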;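 also: 0% = stimulated DMSO wells and 100% = 10 µM reference inhibitor 5653914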
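System – HEK-293 cells with stable firefly luciferase reporter driven by four HIV NF-kB elements · Doses – one dose, 3 µM · Schedule – 1 h compound pre-incubation, 16 h PMA/ionomycin at 37 °C · Technique – luminescence from luciferase substrate reagent · Measure – percent inhibition normalized per plate to DMSO and reference-inhibitor controls · Replicates – tested once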
SF1 activator – activators of human nuclear receptor SF-1 | Q13285 | CHO-K1 Gal4-SF-1 LBD luciferase reporter; % increase over DMSO SF-1-specific signal | activation, % at 10 µM | actives 1.9% (n = 65,000);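 active = activation above the mean activation of all tested compounds plus 3 SD, cut at about 50% in these data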
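Compound – one dose, 10 µM compound, 1% DMSO · Test system – transient Gal4-SF-1 LBD reporter, CHO-K1 · Input – 4,000 cells in each well · Read-out basis – percent activation relative to DMSO median and mock-transfected background · Replicates – single measurement per compound · Technique – steady-glow luciferase luminescence, read after 15 min reagent incubation · Timing – 20 h compound treatment, 37 °C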
Starred values were filed as active, the others as inactive; x = no result shown. Compounds with a hit are over-represented: about 2.8% of the library has one in this group of screens.

SMILES | RORA act | MT1-MMP txn act | Jurkat viability | HEK293 NFkB inh | SF1 activator
CCOC(=O)c1sc2nc3c(cc2c1N)COC(C)(CC)C3 (centres undefined) | x | 1.4 | x | x | x
O=C(NCCSc1ccccc1)c1cccnc1 | 78* | 1.6 | 4 | -19 | 62*
CCn1c(SCC(=O)c2ccccc2)nnc1-c1cnccn1 | 22 | 1.6 | -5 | -7 | 44
Cn1nc(-c2ccccc2)c2nc3ccccc3nc21 | -4 | 1.2 | -4 | 12 | 5
CC(=O)c1cccc(NC(=O)NCc2ccccn2)c1 | 22 | 1.4 | 4 | -16 | 56*
CC(=O)c1sc(Nc2nc3ccc(F)cc3s2)nc1C | 32 | 1.5 | 13 | -29 | 53*
COc1ccc(OC)c(NS(=O)(=O)c2ccc(SC)cc2)c1 | 24 | 1.1 | 78* | 12 | 18
Cc1nn(C)c(C)c1CNC(=O)c1nn2c(c1Cl)NC(c1cccs1)CC2C(F)(F)F (centres undefined) | -22 | 1 | 41* | 25 | 0
O=C(Cc1ccccc1)Nc1cccc(N2CCCC2)c1 | 9 | 1.2 | 0 | 16 | -9
NC(=O)CS(=O)(=O)c1nc2ccccc2n1CC(=O)N1CCCCC1 | -7 | 1.2 | 3 | 12 | -1
Nc1c(C(=O)NC2CCCCC2)nsc1C(=O)OCC(=O)NC1CCCCC1 | -6 | 1 | -9 | -5 | 0
Cc1cc(C(=O)Nc2nc3ccc(S(C)(=O)=O)cc3s2)c(C)o1 | 89* | 1 | 1 | 1 | 50*
CC(=O)Nc1ccc(Nc2nc(C)nc3c2oc2ccccc23)cc1 | -3 | 1 | 6 | 21 | 0
O=C(NCc1ccc2c(c1)OCO2)C1CC(=O)N(C2CCCC2)C1 (centres undefined) | 8 | 1.1 | -2 | -4 | 8
Clc1ccc(-c2nnc3sc(-c4ccc(Br)o4)nn23)cc1 | -9 | 1 | 1 | 2 | -27
CCNc1nc(-c2ccc(Cl)cc2)cs1 | 50* | 1.1 | x | -24 | 16
Brc1ccc(-c2nc3ccccc3s2)s1 | 48 | 1.5 | -2 | -29 | 54*
COc1ccc(-c2noc(-c3ccccc3Cl)n2)cc1OC | 82* | 1.7 | 5 | -32 | 45
Fc1ccc(-c2nnc(-c3ccc(Cl)cc3Cl)o2)cc1 | -12 | x | 1 | -23 | -24
Cc1ccc(-c2noc(C3CCCN(C(=O)c4ccccc4)C3)n2)o1 (centres undefined) | 50* | 1.5 | 6 | -8 | 28
COC(=O)c1c(-c2ccccc2)csc1NC(=O)c1ccco1 | 96* | 1.4 | 0 | -27 | 40
CS(=O)(=O)c1ccc2nc(NC(=O)C3COc4ccccc4O3)sc2c1 (centres undefined) | 7 | 1.4 | 4 | -11 | 52*
COc1cccc2cc(C(=O)N3CCCCC3C)c(=O)oc12 (centres undefined) | x | 1.2 | x | x | x
Cn1c(C(=O)NCc2cccs2)cc2oc3ccccc3c21 | 60* | 1 | 29* | 19 | 54*
CN(CCC#N)C(=O)CSc1ncnc2sc(-c3ccccc3)cc12 | 52* | 1.4 | 3 | 8 | 30
SMILES | RORA act | MT1-MMP txn act | Jurkat viability | HEK293 NFkB inh | SF1 activator
O=C(Nc1ccc2c(c1)OCO2)c1ccc(Cl)s1 | x | 1.1 | x | x | x
CCOC(=O)c1sc(-c2ccccc2)cc1N | 49* | 1.5 | -2 | -12 | 52*
CC(=O)c1ccc(Nc2ncnc3c2oc2ccccc23)cc1 | 23 | 1.3 | -3 | -57 | 89*
COc1cc2c(cc1NC(=O)c1ccc3c(c1)OCO3)oc1ccccc12 | 17 | 2.1* | 5 | -17 | 54*
c1ccc(Cc2nc(-c3ccccn3)no2)cc1 | 61* | 1.2 | 4 | -18 | 23
CC(C)c1nc(N2CCN(C(=O)c3ccccc3)CC2)c(C#N)c2c1COC(C)(C)C2 | 18 | 0.9 | -1 | 0 | 53*
Cn1ncc2c1ncn1nc(CCc3ccccc3)nc21 | 44 | 1.5 | -7 | -33 | 50*
CN(C)S(=O)(=O)c1ccc(NC(=O)c2ccccn2)cc1 | 57* | 1 | 1 | -13 | 74*
Cc1cc(C)nc(NCCCc2ccccc2)n1 | -12 | 1.1 | -4 | 18 | -6
CCCCCCCCCn1c2c(c(=N)c3c1CCC3)CCC2 | x | 0.7 | x | x | x
CCOC(=O)c1[nH]c(C)c(C(=O)N2CCc3ccccc32)c1C | 8 | 0.5 | 97* | 21 | -28
C=CCn1cnc2c(NCc3ccccc3)ncnc21 | 46 | 1.6 | -3 | -4 | 65*
COc1ccc(NC(=O)CNc2cccc(C#N)c2)cc1Cl | -33 | 1.1 | -2 | 7 | 12
Cc1cc(C(=O)Nc2sc3c(c2C#N)CCC3)no1 | 60* | 1.2 | 45* | -44 | 116*
O=C(Nc1ccc2c(c1)OCO2)c1ccc[n+]([O-])c1 | x | 1.2 | x | x | x
CCOC(=O)c1[nH]c(C)c(C(=O)Nc2cccc(Cl)c2C)c1C | 64* | 1.1 | 64* | -6 | 30
COc1cccc(C(=O)NCc2cn3ccsc3n2)c1 | 2 | 1.1 | -6 | 5 | 20
c1ccc(Cc2nnc(-c3ccccc3)o2)cc1 | 50* | 1.3 | -4 | -20 | 45
Cc1ccc2c(c1)nnn2C1CCN(S(C)(=O)=O)CC1 | -16 | 1.3 | -5 | 10 | -13
CCN(CC)c1ccc(C=Nc2ccc(N(C)C)cc2)c(O)c1 | x | 1.3 | x | x | x
c1ccn2c(SCc3cn4ccsc4n3)nnc2c1 | 61* | 1.6 | -10 | -7 | 71*
Cc1nnc(NC(=O)c2c(-c3ccccc3)noc2C)s1 | x | 1.1 | x | x | x
Cc1onc(-c2ccccc2)c1C(=O)Nc1nc(-c2cc(F)ccc2F)cs1 | 18 | 0.7 | -1 | 0 | 54*
CN(C)S(=O)(=O)c1ccc(C(=O)Nc2ccccn2)cc1 | -9 | 1.3 | -1 | 6 | 13
CCc1ccccc1NC(=O)Cn1nnc(-c2cccs2)n1 | -10 | 1.1 | -3 | 17 | -9
SMILES | RORA act | MT1-MMP txn act | Jurkat viability | HEK293 NFkB inh | SF1 activator
Cc1cccc2cc(C#N)c(SCC(=O)N3CCC(C)CC3)nc12 | -6 | 1.2 | 0 | 10 | -14
O=C(O)C1C2CCC(C2)C1C(=O)NCc1ccco1 (centres undefined) | 1 | 1.1 | 2 | 10 | 6
O=C(Cn1cnc2ccccc2c1=O)NCc1ccco1 | 19 | 1.2 | -6 | 3 | 6
Cc1occc1C(=O)Nc1ccccc1NC(=O)c1ccoc1C | -28 | 1.2 | 3 | 18 | 20
O=C(Nc1nsc(-c2ccccc2)n1)c1cccs1 | 47 | 0.7 | 5 | -40 | 77*
COc1ccccc1N1CCN(c2ccc(-c3ccccc3)nn2)CC1 | -32 | 1 | x | 8 | -12
